Laboratory results published in ChEMBL document CHEMBL2311425, “Histone deacetylase (HDAC) inhibitors with a novel connecting unit linker region reveal a selectivity profile for HDAC4 and HDAC5 with improved activity against chemoresistant cancer cells” (J Med Chem, 2013).

Legend:
[1] = test system: KYSE-510; assay: Potentiation of 3.16 uM cisplatin-induced toxicity in 0.5 uM cisplatin resistant human KYSE-510 cells at 0.25 uM pretreated for 48 hrs followed by 0.5 uM cisplatin treatment by MTT assay; format: functional
[2] = test system: A2780; assay: Potentiation of 8 uM cisplatin-induced toxicity in 5 uM cisplatin resistant human A2780 cells at 1.5 uM pretreated for 48 hrs followed by 5 uM cisplatin treatment by MTT assay; format: functional
[3] = test system: CAL-27; assay: Cytotoxicity against cisplatin sensitive human CAL27 cells after 72 hrs by MTT assay; format: functional, cell-based; details: CAL-27, 72 h
[4] = test system: CAL-27; assay: Potentiation of 2.5 uM cisplatin-induced toxicity in 1 uM cisplatin resistant human CAL27 cells at 0.25 uM pretreated for 48 hrs followed by 1 uM cisplatin treatment by MTT assay; format: functional
[5] = test system: A2780; assay: Potentiation of 5 uM cisplatin-induced toxicity in 5 uM cisplatin resistant human A2780 cells at 1.5 uM pretreated for 48 hrs followed by 5 uM cisplatin treatment by MTT assay; format: functional
[6] = test system: A2780 CisR (Homo sapiens); assay: cells; details: 72 h
[7] = test system: MDA-MB-231; assay: Potentiation of […] cisplatin-induced toxicity in 1 uM cisplatin resistant human MDA-MB-231 cells at 1 uM pretreated for 48 hrs followed by 1 uM cisplatin treatment by MTT assay; format: functional
[8] = biological target: Histone deacetylase; assay: Inhibition of HDAC in cisplatin resistant human MDA-MB-231 cells after 18 hrs by fluorescence assay; format: cell-based
[9] = test system: A2780; assay: Potentiation of 1 uM cisplatin-induced toxicity in 5 uM cisplatin resistant human A2780 cells at 1.5 uM pretreated for 48 hrs followed by 5 uM cisplatin treatment by MTT assay; format: functional
[10] = biological target: Histone deacetylase; assay: Inhibition of HDAC in cisplatin resistant human CAL27 cells after 18 hrs by fluorescence assay; format: cell-based; details: cal-27
[11] = test system: KYSE-510; assay: Potentiation of 8 uM cisplatin-induced toxicity in 0.5 uM cisplatin resistant human KYSE-510 cells at 1.5 uM pretreated for 48 hrs followed by 0.5 uM cisplatin treatment by MTT assay; format: functional
[12] = biological target: T1, Histone deacetylase 8 (Homo sapiens, UniProt Q9BY41); assay: Inhibition of human HDAC8 by fluorescence assay
T1 sequence (Q9BY41 whole entry): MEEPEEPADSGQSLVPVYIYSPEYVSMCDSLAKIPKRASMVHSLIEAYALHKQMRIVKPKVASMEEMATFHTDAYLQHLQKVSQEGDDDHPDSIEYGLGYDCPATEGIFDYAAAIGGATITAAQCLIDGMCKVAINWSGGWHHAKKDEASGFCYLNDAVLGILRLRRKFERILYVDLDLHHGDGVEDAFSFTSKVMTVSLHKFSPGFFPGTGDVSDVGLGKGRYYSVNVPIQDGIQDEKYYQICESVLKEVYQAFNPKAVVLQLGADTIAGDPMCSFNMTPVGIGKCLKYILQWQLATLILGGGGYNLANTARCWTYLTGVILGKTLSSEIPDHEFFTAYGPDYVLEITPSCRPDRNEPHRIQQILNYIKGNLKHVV

[13] = test system: MDA-MB-231; assay: Potentiation of […] cisplatin-induced toxicity in 1 uM cisplatin resistant human MDA-MB-231 cells at 0.5 uM pretreated for 48 hrs followed by 1 uM cisplatin treatment by MTT assay; format: functional
[14] = test system: KYSE-510; assay: Potentiation of 1 uM cisplatin-induced toxicity in 0.5 uM cisplatin resistant human KYSE-510 cells at 1.5 uM pretreated for 48 hrs followed by 0.5 uM cisplatin treatment by MTT assay; format: functional
[15] = test system: CAL-27; assay: Potentiation of 2.5 uM cisplatin-induced toxicity in 1 uM cisplatin resistant human CAL27 cells at 1.5 uM pretreated for 48 hrs followed by 1 uM cisplatin treatment by MTT assay; format: functional
[16] = test system: MDA-MB-231; assay: Potentiation of 10 uM cisplatin-induced toxicity in 1 uM cisplatin resistant human MDA-MB-231 cells at 1.5 uM pretreated for 48 hrs followed by 1 uM cisplatin treatment by MTT assay; format: functional
[17] = test system: CAL-27; assay: Potentiation of 2.5 uM cisplatin-induced toxicity in 1 uM cisplatin resistant human CAL27 cells at 1 uM pretreated for 48 hrs followed by 1 uM cisplatin treatment by MTT assay; format: functional
[18] = test system: KYSE-510; assay: Potentiation of 0.5 uM cisplatin-induced toxicity in 0.5 uM cisplatin resistant human KYSE-510 cells at 0.5 uM pretreated for 48 hrs followed by 0.5 uM cisplatin treatment by MTT assay; format: functional
[19] = test system: A2780; assay: Potentiation of 5 uM cisplatin-induced toxicity in 5 uM cisplatin resistant human A2780 cells at 0.5 uM pretreated for 48 hrs followed by 5 uM cisplatin treatment by MTT assay; format: functional
[20] = test system: CAL-27; assay: Potentiation of 5 uM cisplatin-induced toxicity in 1 uM cisplatin resistant human CAL27 cells at 0.5 uM pretreated for 48 hrs followed by 1 uM cisplatin treatment by MTT assay; format: functional
[21] = test system: MDA-MB-231; assay: Potentiation of 10 uM cisplatin-induced toxicity in 1 uM cisplatin resistant human MDA-MB-231 cells at 1 uM pretreated for 48 hrs followed by 1 uM cisplatin treatment by MTT assay; format: functional
[22] = test system: KYSE-510; assay: Cytotoxicity against cisplatin sensitive human KYSE-510 cells after 72 hrs by MTT assay; format: functional, cell-based; details: KYSE-510, 72 h
[23] = test system: CAL-27; assay: Potentiation of 2.5 uM cisplatin-induced toxicity in 1 uM cisplatin resistant human CAL27 cells at 0.5 uM pretreated for 48 hrs followed by 1 uM cisplatin treatment by MTT assay; format: functional
[24] = test system: CAL-27; assay: Potentiation of 10 uM cisplatin-induced toxicity in 1 uM cisplatin resistant human CAL27 cells at 1.5 uM pretreated for 48 hrs followed by 1 uM cisplatin treatment by MTT assay; format: functional
[25] = test system: CAL-27; assay: Potentiation of 45 uM cisplatin-induced toxicity in 1 uM cisplatin resistant human CAL27 cells at 0.25 uM pretreated for 48 hrs followed by 1 uM cisplatin treatment by MTT assay; format: functional
[26] = test system: MDA-MB-231; assay: Cytotoxicity against cisplatin sensitive human MDA-MB-231 cells after 72 hrs by MTT assay; format: functional, cell-based
Summary of the method: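 MDA-MB-231 (parental), 10 000 cells/well, in DMEM with 15% FCS at 37 °C, 5% CO2. Compounds added 24 h after seeding for 72 h. MTT (5 mg/mL in PBS) was added, formazan dissolved in DMSO, absorbance read at 544 and 690 nm. IC50 from four-parameter logistic fit of ≥3 experiments in triplicate.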

**Q.** Cc1cc(C)cc(C(=O)NOCCCCCC(=O)NO)c1 was tested. Which Activity [1] did it give?
**A.** Its Activity is “Dose-dependent effect”.

**Q.** What about the “fractional inhibitory concentration index (FICI)” value [1] of the same molecule?
**A.** Its value is 0.18.

**Q.** What about the Activity [2] of the same molecule?
**A.** The Activity was “Dose-dependent effect”.

**Q.** What about the “fractional inhibitory concentration index (FICI)” value [2] of the same molecule?
**A.** Its value is 0.74.

**Q.** And the IC50 [3]?
**A.** The IC50 was 1.03 µM.

**Q.** And the Activity [4]?
**A.** The Activity was “Dose-dependent effect”.

**Q.** And the Activity [5]?
**A.** Its Activity is “Dose-dependent effect”.

**Q.** And the “fractional inhibitory concentration index (FICI)” value [5]?
**A.** The value was 0.81.

**Q.** What about the IC50 [6] of the same molecule?
**A.** Its IC50 is 0.32 µM.

**Q.** And the Activity [7]?
**A.** The Activity was “Dose-dependent effect”.

**Q.** What about the “fractional inhibitory concentration index (FICI)” value [7] of the same molecule?
**A.** Its value is 0.75.

**Q.** What about the IC50 [8] of the same molecule?
**A.** The IC50 was 0.41 µM.

**Q.** What about the Activity [9] of the same molecule?
**A.** The Activity was “Dose-dependent effect”.

**Q.** And the “fractional inhibitory concentration index (FICI)” value [9]?
**A.** Its value is 0.97.

**Q.** What about the IC50 [10] of the same molecule?
**A.** The IC50 was 0.36 µM.

**Q.** What about the Activity [11] of the same molecule?
**A.** The Activity was “Dose-dependent effect”.

**Q.** And the “fractional inhibitory concentration index (FICI)” value [11]?
**A.** Its value is 0.16.

**Q.** What about the IC50 [12] of the same molecule?
**A.** The IC50 was 1.28 µM.

**Q.** What about the Activity [13] of the same molecule?
**A.** The Activity was “Dose-dependent effect”.

**Q.** And the “fractional inhibitory concentration index (FICI)” value [13]?
**A.** Its value is 0.81.

**Q.** And the Activity [14]?
**A.** The Activity was “Dose-dependent effect”.

**Q.** And the “fractional inhibitory concentration index (FICI)” value [14]?
**A.** Its value is 0.05.

**Q.** And the Activity [15]?
**A.** Its Activity is “Dose-dependent effect”.

**Q.** And the “fractional inhibitory concentration index (FICI)” value [15]?
**A.** The value was 0.34.

**Q.** What about the Activity [16] of the same molecule?
**A.** The Activity was “Dose-dependent effect”.

**Q.** What about the “fractional inhibitory concentration index (FICI)” value [16] of the same molecule?
**A.** The value was 0.79.

**Q.** What about the Activity [17] of the same molecule?
**A.** The Activity was “Dose-dependent effect”.

**Q.** And the “fractional inhibitory concentration index (FICI)” value [17]?
**A.** Its value is 0.38.

**Q.** And the Activity [18]?
**A.** The Activity was “Dose-dependent effect”.

**Q.** What about the “fractional inhibitory concentration index (FICI)” value [18] of the same molecule?
**A.** Its value is 0.13.

**Q.** What about the Activity [19] of the same molecule?
**A.** The Activity was “Dose-dependent effect”.

**Q.** And the “fractional inhibitory concentration index (FICI)” value [19]?
**A.** The value was 0.73.

**Q.** And the Activity [20]?
**A.** The Activity was “Dose-dependent effect”.

**Q.** And the “fractional inhibitory concentration index (FICI)” value [20]?
**A.** Its value is 0.45.

**Q.** What about the Activity [21] of the same molecule?
**A.** The Activity was “Dose-dependent effect”.

**Q.** And the “fractional inhibitory concentration index (FICI)” value [21]?
**A.** Its value is 0.85.

**Q.** What about the IC50 [22] of the same molecule?
**A.** The IC50 was 2.96 µM.

**Q.** And the Activity [23]?
**A.** The Activity was “Dose-dependent effect”.

**Q.** What about the Activity [24] of the same molecule?
**A.** Its Activity is “Dose-dependent effect”.

**Q.** And the “fractional inhibitory concentration index (FICI)” value [24]?
**A.** Its value is 0.2.

**Q.** And the Activity [25]?
**A.** The Activity was “Dose-dependent effect”.

**Q.** And the “fractional inhibitory concentration index (FICI)” value [25]?
**A.** The value was 0.27.

**Q.** And the Activity [26]?
**A.** Its Activity is “Dose-dependent effect”.

**Q.** What about the IC50 ([26]; MDA-MB-231, 72 h) of the same molecule?
**A.** The IC50 was 1.37 µM.
